Bioassay records (PubChem)
Most compounds without a hit are left out; they make up all but 2.7% or so of the library.
RBBP9 inhibitor: human RBBP9 inhibitors, primary screen, biochemical, fluorescence polarization, FP-Rh probe, HTS. Serine hydrolase RBBP9 (Homo sapiens), O75884. recombinant RBBP9. inhibition, % at 7.94 µM. 220,000 tested, 0.2% active. AID 1515, 2009;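 active means inhibition above the campaign mean of all tested compounds plus 3 SD, cut at about 14% in these data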
Target sequence (O75884 whole entry, looked up): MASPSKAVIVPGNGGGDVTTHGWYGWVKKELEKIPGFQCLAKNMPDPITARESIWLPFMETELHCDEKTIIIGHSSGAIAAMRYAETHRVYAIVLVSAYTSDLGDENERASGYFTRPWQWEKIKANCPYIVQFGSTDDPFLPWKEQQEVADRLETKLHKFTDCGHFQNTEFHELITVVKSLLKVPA
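system = RBBP9 protein | input = RBBP9 at 2.5 µM in dispensed solution, before mixing | measured by = fluorescence polarization (mP), excitation 525 nm, emission 598 nm | incubation = enzyme-compound preincubation 30 min, then probe labeling 45 min, 25 °C | buffer or medium = Tris-NaCl-Pluronic buffer, pH 8.0 | compound = single dose 7.94 µM | also added = FP-Rh probe, 375 nM dispensing solution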
pPAFAH FP inh: pPAFAH enzyme inhibitors, primary screen, biochemical, fluorescence polarization, human. Platelet-activating factor acetylhydrolase (Homo sapiens), Q13093. recombinant pPAFAH, FP-rhodamine probe fluorescence polarization. inhibition, % at 3.39 µM. 330,000 tested, 1.5% active;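 active means inhibition above the mean inhibition across the screen plus 3 SD, cut at about 25% in these data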;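 further: inhibitors block binding of the rhodamine activity-based probe so polarization drops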
PAFAH1B2 inh: PAFAH1B2 enzyme inhibitors, primary screen, biochemical, fluorescence polarization, human | Platelet-activating factor acetylhydrolase IB subunit alpha2 (Homo sapiens), P68402 | recombinant PAFAH1B2, FP-rhodamine activity probe | inhibition, % at 3.39 µM | 340,000 tested, 1.2% active | AID 492953, 2010;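 active means inhibition above the mean of all tested compounds plus 3 SD, cut at about 24% in these data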
PAFAH1B3 inh: PAFAH1B3 enzyme inhibitors, primary screen, biochemical, fluorescence polarization, human | Platelet-activating factor acetylhydrolase IB subunit alpha1 (Homo sapiens), Q15102 | recombinant PAFAH1B3, FP-rhodamine probe | inhibition, % at 3.39 µM | 340,000 tested, 0.28% active | AID 492972, 2010;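 active means inhibition above the screen-wide average of all tested compounds plus 3 SD, cut at about 25% in these data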
Target sequence (Q15102 whole entry, looked up): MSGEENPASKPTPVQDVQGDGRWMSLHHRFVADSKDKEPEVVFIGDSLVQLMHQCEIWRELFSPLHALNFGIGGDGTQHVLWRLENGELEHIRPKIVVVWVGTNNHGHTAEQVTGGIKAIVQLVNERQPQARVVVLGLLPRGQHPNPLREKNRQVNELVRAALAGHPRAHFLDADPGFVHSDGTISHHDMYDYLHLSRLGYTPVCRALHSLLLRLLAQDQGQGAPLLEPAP
PAFAH2 FP inh: PAFAH2 enzyme inhibitors, primary screen, biochemical, fluorescence polarization, human. Platelet-activating factor acetylhydrolase 2, cytoplasmic (Homo sapiens), Q99487. AID 492956, 2010. inhibition, % at 3.39 µM. 340,000 tested, 0.99% active. recombinant PAFAH2, FP-rhodamine activity probe;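 active means inhibition above the mean over all tested compounds plus 3 SD, cut at about 30% in these data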;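 further: inhibitors block probe labeling of enzyme so polarization drops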
pPAFAH confirm: pPAFAH (PLA2G7) enzyme inhibitors, confirmation, biochemical, fluorescence polarization, human; 2,300 tested, 72% active; shares compounds with pPAFAH FP inh; recombinant pPAFAH, FP-Rh probe fluorescence polarization; AID 463230, 2010; inhibition, % at 3.39 µM;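 active means mean inhibition of the triplicate above the hit cutoff set for the earlier primary screen, cut at about 25% in these data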
A number is an active result; – = inactive; · = no result shown.

SMILES	RBBP9 inhibitor	pPAFAH FP inh	PAFAH1B2 inh	PAFAH1B3 inh	PAFAH2 FP inh	pPAFAH confirm
COc1cccc2c3cccc(OC)c3c3[nH]cnc3c12	·	·	–	–	–	·
CC/C(=N\Nc1ccnc2cc(Cl)ccc12)c1ccc(O)cc1	·	–	–	–	–	·
O=C(COc1ccccc1C(=O)N/N=C\c1ccc(O)c(O)c1)N/N=C/c1ccc(O)c(O)c1	–	62	–	–	42	80
Oc1ccc(/C=N/Nc2cc(N3CCCC3)nc(N3CCCC3)n2)cc1O	–	56	–	–	–	28
COc1ccc(CNC(=O)C(c2ccco2)N(C(=O)CNS(=O)(=O)c2ccccc2)c2ccccc2C)cc1 (stereo not given)	–	47	–	–	–	51
C[C@H](CO)N1C[C@H](C)[C@@H](CN(C)C(=O)Nc2ccccc2)Oc2c(NC(=O)Nc3ccccc3)cccc2C1=O	·	–	–	–	–	·
COc1ccc(N2CCC(CNC(=O)Nc3ccc(Cl)cc3)C2)cc1 (stereo not given)	–	36	–	–	–	–
N=C1c2c(cc(=O)n3c2[nH]c2ccccc23)CN1CCN1CCOCC1	–	35.7	–	–	–	–
COc1ccc(S(=O)(=O)NCC(=O)N(CC(=O)NCc2ccccc2)Cc2ccco2)cc1	·	–	–	–	–	·
CN(C)c1cccc(C(=O)OCC(=O)NC(=O)NCc2ccccc2)c1	·	–	–	–	–	·
CC1CCCN(C(=O)CSc2ncccn2)C1 (stereo not given)	·	–	–	–	–	·
C(=C\c1ccco1)/C1=NN(c2ccccc2)C(c2ccco2)C1 (stereo not given)	–	40	–	–	–	–
CCN(CC)C(=O)COCc1cc(-c2ccc3c(c2)OCO3)on1	·	–	–	–	–	·
CC(=O)N(c1ccccc1C)C1CCCC1	–	–	–	–	–	·
O=[N+]([O-])c1cc(C(F)(F)F)cc([N+](=O)[O-])c1NN=C1CCCCC1	–	34.9	–	–	–	–
CC(C)=CCc1cc2c(=O)c3c(O)c4c(cc3oc2c(O)c1O)OC(C)C4(C)C (stereo not given)	·	67	·	·	·	86
CC1(C)CC(=O)C(C2=NC3(CCCCCC3)Cc3ccccc32)=C(O)C1	–	–	–	–	–	·
S=C(N/N=C/c1ccccc1Cl)Nc1cccc(Cl)c1Cl	–	–	–	–	–	·
C=CCOc1ccccc1CN1CCC(Cc2ccccc2)CC1	·	–	–	–	–	·
Cc1ccccc1Oc1ccc(-c2nc(N)nc(N)n2)cc1	–	39	–	–	–	–
COCCNC(=O)C(=O)c1cc(C)n(-c2ccc([N+](=O)[O-])cc2)c1C	–	36.1	–	–	–	28.2
COc1ccc(CNC(=O)c2ccc(N3CCCC3=O)cc2)cc1	–	–	–	–	–	·
COc1ccc2cc(CCNC(=O)c3c(-c4ccccc4Cl)noc3C)c(=O)[nH]c2c1	–	–	–	–	–	·
Cc1ccc(C(=O)Nc2nnc(CC(=O)N/N=C/c3ccc(O)c(O)c3)s2)cc1	·	51	–	–	–	87
COc1cccc(OC)c1-c1nn2c(-c3cc(-c4ccccc4)n[nH]3)nnc2s1	–	37.2	–	–	42.3	45.9
O=S(=O)(c1ccc(SCc2ccc(Br)cc2)nc1)N1CCCCC1	·	·	–	–	–	·
Cc1ccc(S(=O)(=O)/N=C2\C=C(Nc3ccc(O)cc3)C(=O)c3ccccc32)cc1	·	38	27	61	35	33
CCc1cccc(NS(=O)(=O)c2ccc3c(c2)CCC(=O)N3)c1	–	–	–	–	–	·
NNC(=O)c1oc2nc(-c3ccccc3)cc(-c3ccccc3)c2c1N	·	–	–	–	–	·
